# Results published in ChEMBL document CHEMBL1123247, “Nucleoside conjugates. 7. Synthesis and antitumor activity of 1-beta-D-arabinofuranosylcytosine conjugates of ether lipids” (J Med Chem, 1986).
# Legend:
# L1210 [1] = experiment: Antitumor activity was determined against the ip implanted L1210 leukemia in mice by 45-day survivors in mice at 300 mg/kg (treatment of 1qd schedule) dosage; type: functional, Mus musculus; conditions: route intraperitoneal
# Method in brief: (§1)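 DBA/2J mice in groups of 6 (wt 23-28 g) were inoculated ip with 1×10^6 L1210 cells on day 0. Dosing was ip from 24 h, in 0.9% NaCl with 0.5% Tween-80 (conjugates sonicated), across a range of doses. Mice were observed daily until death or 45 days. Median T/C was computed from survivors per NCI protocols, and ILS = (T/C − 1)×100.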
# L1210 [2] = experiment: Antitumor activity was determined against the ic implanted L1210 lymphoid leukemia in mice by range in survival days at 80 mg/kg (1-5qd treatment schedule) dosage; Range is 11-24; type: functional, Mus musculus
# L1210 [3] = experiment: Antitumor activity was determined against the ip implanted L1210 leukemia in mice by change in […] at 40 mg/kg (treatment of 1-5qd schedule) dosage; type: functional, Mus musculus; conditions: route intraperitoneal
# Method in brief: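 DBA/2J mice, 6 per group (wt 23-28 g), inoculated ip with 1×10^6 L1210 cells on day 0. Treatment was given ip in 0.9% NaCl with 0.5% Tween-80, starting 24 h later. Weight change was taken on day 8. Mice were observed daily until death or 45 days. Median survival T/C and %ILS = (T/C − 1) × 100 came from survivors per NCI protocols, and 45-day survivors were counted.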
# L1210 [4] = experiment: Antitumor activity against ic implanted L1210 lymphoid leukemia in mice expressed as active dose range (1,5,9qd treatment schedule) required to produce increase in life span by >25% was determined; Range 67-133; type: functional, Mus musculus
# Method in brief: (§2)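 DBA/2J mice, groups of 6 (26-32 g), got 1 × 10^5 L1210 cells ic on day 0. Dosing was ip starting 24 h later, as a sonicated solution or suspension in 0.9% NaCl with 0.5% Tween-80, over a wide dose range. Mice were followed daily until death. Median survival T/C was taken from survivors per NCI protocols, and ILS = (T/C − 1) × 100. Active range means doses giving ILS ≥25%; optimal dose means greatest ILS.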
# P388 [5] = experiment: Antitumor activity was determined against the ip implanted P388 leukemia in mice by range in survival days at 133 mg/kg (treatment of 1,5,9qd schedule) dosage; Range is 31->45; type: functional, Mus musculus; conditions: route intraperitoneal
# L1210 [6] = experiment: Antitumor activity was determined against the ip implanted L1210 leukemia in mice by percent median survival rate (treated/control) at 40 mg/kg (treatment of 1-5qd schedule) dosage; 30.0/8.0; type: functional, Mus musculus; conditions: route intraperitoneal
# Method in brief: (§3)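 DBA/2J mice, 23-28 g, in groups of 6, were inoculated ip with 1×10^6 L1210 cells on day 0. Dosing was ip starting 24 h later on the stated daily schedules. Conjugates were given as sonicated solutions and reference prodrugs as suspensions in 0.9% NaCl with 0.5% Tween-80. Mice were observed daily until death or 45 days. Median survival T/C was calculated from survivors per NCI protocols.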
# P388 [7] = experiment: Antitumor activity was determined against the ip implanted P388 leukemia in mice by change in […] at 500 mg/kg (1 qd treatment schedule) dosage; type: functional, Mus musculus; conditions: route intraperitoneal
# Method in brief: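 P388 leukemia, 1×10^6 cells implanted ip on day 0 into DBA/2J mice, groups of 6 (wt 23-33 g). Dosing ip started 24 h post-inoculation, vehicle 0.9% NaCl containing 0.5% Tween-80. Animals were observed daily until death or 45 days. Outputs were weight change, median survival T/C from survivors per NCI protocols, and %ILS = (T/C − 1) × 100.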
# L1210 [8] = experiment: Antitumor activity was determined against the ip implanted L1210 leukemia in mice by percent median survival rate (treated/control) at 300 mg/kg (treatment of 1qd schedule) dosage; 20.5/6.5; type: functional, Mus musculus; conditions: route intraperitoneal; method in brief: as §3
# L1210 [9] = experiment: Antitumor activity against the ic implanted L1210 lymphoid leukemia in mice expressed as optimal dose (1-9qd treatment schedule) required to produce greatest increase in life span was determined; type: functional, Mus musculus; method in brief: as §2
# P388 [10] = experiment: Antitumor activity was determined against the ip implanted P388 leukemia in mice by 45-day survivors in mice at 200 mg/kg (treatment of 1-5qd schedule) dosage; type: functional, Mus musculus; conditions: route intraperitoneal
# Method in brief: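 DBA/2J mice, 23-33 g, in groups of 6, were inoculated ip with 1×10^6 P388 cells on day 0. Dosing was ip from 24 h on the stated schedules, in 0.9% NaCl with 0.5% Tween-80 (sonicated solution or suspension). Survival was followed daily until death or 45 days. Median T/C was calculated from survivors per NCI protocols, with ILS = (T/C − 1) × 100.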
# [11] = test system: Non-small cell lung cancer cell line; experiment: Compound was tested for the inhibition of non- small cell lung cancer; type: functional, cell-based; conditions: Homo sapiens
# Method in brief: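 Human leukemia and solid tumor cells in culture were exposed to compound for 48 h. Viability was scored by trypan blue dye exclusion. IC50 (50% inhibition) was estimated from response curves of three separate experiments.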
# L1210 [12] = experiment: Antitumor activity was determined against the ip implanted L1210 leukemia in mice by range in survival days at 400 mg/kg (treatment of 1qd schedule) dosage; Range is 9-11; type: functional, Mus musculus; conditions: route intraperitoneal; method in brief: as §3
# P388 [13] = experiment: Antitumor activity against ip implanted P388 leukemia in mice expressed as active dose range (1 qd treatment schedule) required to produce increase in life span by >25% was determined; Range is 100-600; type: functional, Mus musculus
# Method in brief: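 P388 leukemia: 1 × 10^6 cells were given ip on day 0 to DBA/2J mice, groups of 6 (23-33 g). Treatment was ip from 24 h after inoculation, vehicle 0.9% NaCl with 0.5% Tween-80. Mice were observed daily until death or 45 days. Median survival T/C was calculated from survivors per NCI protocols, and ILS = (T/C − 1) × 100. Active range means doses giving ILS ≥25%; optimal dose means greatest ILS.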
# L1210 [14] = experiment: Antitumor activity was determined against the ip implanted L1210 leukemia in mice by 45-day survivors in mice at 80 mg/kg (treatment of 1-5qd schedule) dosage; type: functional, Mus musculus; conditions: route intraperitoneal; method in brief: as §1
# P388 [15] = experiment: Antitumor activity was determined against the ip implanted P388 leukemia in mice by percent median survival rate (treated/control) at 60 mg/kg (treatment of 1-5qd schedule) dosage; >45.0/11.0; type: functional, Mus musculus; conditions: route intraperitoneal
# L1210 leukemia (mouse) = experiment: Antitumor activity was determined against the ic implanted L1210 lymphoid leukemia in mice by percent median survival rate (treated/control) at 500 mg/kg (treatment of 1qd schedule) dosage; 23.0/7.0
# L1210 [16] = experiment: Antitumor activity was determined against the ic implanted L1210 lymphoid leukemia in mice by median survival time at 100 mg/kg (treatment of 1-5qd schedule) dosage; 22.0/7.0
# P388 [17] = experiment: Antitumor activity was determined against the ip implanted P388 leukemia in mice by percent increase in life span at 67 mg/kg (treatment of 1,5,9qd schedule) dosage; type: functional, Mus musculus; conditions: route intraperitoneal
# P388 [18] = experiment: Antitumor activity was determined against the ip implanted P388 leukemia in mice by range in survival days at 60 mg/kg (1-5qd treatment schedule) dosage; 21-24; type: functional, Mus musculus; conditions: route intraperitoneal
# L1210 [19] = experiment: Antitumor activity was determined against the ip implanted L1210 leukemia in mice by percent increase in life span at 100 mg/kg (treatment of 1-5qd schedule) dosage; type: functional, Mus musculus; conditions: route intraperitoneal; method in brief: as §1
structure (smiles),measurement,setting,value
CCCCCCCCCCCCCCCC(=O)OC[C@H](COP(=O)(O)OP(=O)(O)OC[C@H]1O[C@@H](n2ccc(N)nc2=O)[C@@H](O)[C@@H]1O)OC(=O)CCCCCCCCCCCCCCC,Survivors,L1210 [1],1
same,Range,L1210 [2],11
same,Weight change,L1210 [3],-1.9 g mouse-1
same,Active dose range,L1210 [4],67 mg/kg/day
same,Range,P388 [5],31
same,median survival time,L1210 [6],30 days
same,Weight change,P388 [7],-0.07 g mouse-1
same,median survival time,L1210 [8],20.5 days
Nc1ccn([C@@H]2O[C@H](CO)[C@@H](O)[C@@H]2O)c(=O)n1 [CYTARABINE],Optimal dose,L1210 [9],100 mg
same,Survivors,P388 [10],0
same,IC50,[11],34 µM
same,Range,L1210 [12],9
same,Active dose range,P388 [13],100 mg/kg/day
CCCCCCCCCCCCCCCCOCC(COP(=O)(O)OP(=O)(O)OC[C@H]1O[C@@H](n2ccc(N)nc2=O)[C@@H](O)[C@@H]1O)OC(=O)CCCCCCCCCCCCCCC (mixture of isomers),Survivors,L1210 [14],0
same,T/C,P388 [15],>45%
same,T/C,L1210 leukemia (mouse),23%
same,median survival time,L1210 [16],22 days
CCCCCCCCCCCCCCCCCCOCC(COP(=O)(O)OP(=O)(O)OC[C@H]1O[C@@H](n2ccc(N)nc2=O)[C@@H](O)[C@@H]1O)OC(=O)CCCCCCCCCCCCCCC (mixture of isomers),ILS,P388 [17],132
same,Range,P388 [18],21
same,ILS,L1210 [19],229
